The text below walks through data of ChEMBL document CHEMBL3414478, “Activity of 2-aryl-2-(3-indolyl)acetohydroxamates against drug-resistant cancer cells” (J Med Chem, 2015).

For one data set, the system named is HeLa. Nature of the data set: Antiproliferative activity against human HeLa cells assessed as reduction in cell viability after 48 hrs by MTT assay. It counts as functional, cell-based. A digest of the protocol: (§1)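 MTT assay. HeLa and U87 cells were grown in DMEM + 10% FBS, and MCF-7 cells in RPMI + 10% FBS. Cells were seeded at 4 × 10³/well, grown 24 h, then exposed to 0.001–100 μM for 48 h. 0.1% DMSO was the negative control and 1 μM PAO the positive control. Quadruplicate wells, ≥2 repeats.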
Background: Tetrazolium dyes change colour on reduction, which living cells bring about.

A further data set has as its system MCF7. Put plainly: Antiproliferative activity against human MCF7 cells assessed as reduction in cell viability after 48 hrs by MTT assay. The settings on record: MCF7, 48 h. It counts as functional, cell-based. Summed up: as §1
Data set [1] in a line: Antiproliferative activity against human U87 cells assessed as reduction in cell viability after 48 hrs by MTT assay. It counts as functional, U-87MG ATCC. Particulars: U-87 MG. A digest of the protocol:
as §1

A short description of data set [2]: Antiproliferative activity against human GBM 031810 cells assessed as reduction in cell viability after 48 hrs by MTT assay. It counts as functional. Particulars: GBM 031810, 48 h. Summed up: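 Patient-derived glioblastoma neurosphere culture GBM 031810, kept in Neurobasal medium with B27, Glutamax, FGF-2 (20 ng/ml), EGF (20 ng/ml) and heparin; growth factors renewed twice weekly. GI50 is the average ± SD of three determinations.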

In data set [3] the test system is U-87MG ATCC. Nature of the data set: Antiproliferative activity against human U87 cells assessed as reduction in cell viability up to 100 uM after 48 hrs by MTT assay. It counts as functional, cell-based. A digest of the protocol: (§2)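 Cells (U87 in DMEM, A549 in RPMI with 10% heat-inactivated FBS) were seeded at 4 × 10³/well, grown 24 h, then exposed to 0.001–100 μM compound (DMSO stocks) for 48 h at 37 °C, 5% CO₂. Quadruplicates, repeated at least twice; 0.1% DMSO negative control, 1 μM PAO positive control.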

The test system of a further data set is A549. Put plainly: Antiproliferative activity against human A549 cells assessed as reduction in cell viability up to 100 uM after 48 hrs by MTT assay. It counts as functional, cell-based. Summed up: as §2
In a further data set the test system is NHDF. Put plainly: Cytotoxicity against human NHDF cells assessed as cell growth after 48 hrs by MTT assay. It counts as cell-based. A digest of the protocol: (§3)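 Normal fibroblasts (NHDF, NHLF) were grown in FGM-2 medium at 37 °C, 5% CO2, seeded at 4 × 10³/well and grown 24 h. Controls were 0.1% DMSO and 1 μM PAO. Quadruplicate wells, repeated at least twice.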

The nature of data set [4]: Cytotoxicity against human NHLF cells assessed as cell growth after 48 hrs by MTT assay. It counts as cell-based. A digest of the protocol:
as §3

Data set [5] in a line: Antiproliferative activity against human U373 cells assessed as global growth ratio measured as cell growth at 25 uM after 24 hrs by Quantitative videomicroscopy relative to untreated control. It counts as functional, U-373MG ATCC. The settings on record: in the assay text read “after 72 hrs” for “after 24 hrs”. Summed up:
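U373 cells were grown in RPMI + 10% heat-inactivated FBS and followed by computer-assisted phase-contrast videomicroscopy with 25 μM compound. The global growth ratio is the mean cell count per image at 24, 48 or 72 h divided by the count at 0 h, then normalised to the same ratio in the untreated control.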

The subject of data set [6] is U-87MG ATCC. Put plainly: Redifferentiation of human U87 cells assessed as nonmalignant state resembling reactive astrocyte/phenotype at 7 uM after 3 days. The settings on record: in the assay text read “33 days” for “3 days”. It counts as functional, cell-based. Summed up: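 U87 cells were plated at 5 × 10⁴/well in DMEM/10% FBS. Next day they were re-fed and dosed at final concentrations between 15 and 5 μM, with medium not replaced afterwards. Morphology was followed for several weeks (33-day treatment shown at 7 μM) against untreated cells.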

Activity calls are given as the source filed them. The calls are words filed in the database; no cut-off is given here.

In general, IC50 refers to the midpoint of a concentration-inhibition curve. What is called GI50 is the concentration at which growth is held to half of that of the control. Consider `CC(C)c1ccc(C(C(=O)NO)c2c(-c3ccc4ccccc4c3)[nH]c3ccccc23)cc1` (centres undefined), for which the IC50 stood at 0.68 µM with HeLa and 1.4 µM with MCF7. Also, the results for the GI50 in [1] and in data set [2] were 5 µM and 3.4 µM, respectively.
Regarding `Cc1cccc(C(C(=O)NO)c2c(-c3ccc4ccccc4c3)[nH]c3ccccc23)c1` (centres undefined), the IC50 was determined as 6.9 µM in the data set on HeLa and 7.4 µM in the data set on MCF7.
For `O=C(NO)C(c1ccccc1)c1c(-c2ccccc2[N+](=O)[O-])[nH]c2ccccc12` (centres undefined), in that order: greater than 50 µM and greater than 50 µM.
In the case of `CC(=O)O[C@H]1C(=O)[C@@]2(C)[C@H]([C@H](OC(=O)c3ccccc3)[C@]3(O)C[C@H](OC(=O)[C@H](O)[C@@H](NC(=O)c4ccccc4)c4ccccc4)C(C)=C1C3(C)C)[C@]1(OC(C)=O)CO[C@@H]1C[C@@H]2O`, the result in the data set with U-87MG ATCC [3] and in the data set with A549 was inactive.
Regarding `Cc1[nH]c2ccccc2c1C(C(=O)NO)c1ccccc1` (centres undefined), the IC50 in the data set on HeLa and with MCF7 was greater than 50 µM each time.
Turning to `COc1ccc(C(C(=O)NO)c2c(-c3ccc4ccccc4c3)[nH]c3ccccc23)cc1OC` (centres undefined), the IC50 in the data set with HeLa was determined as 26.9 µM; with MCF7, 2.4 µM.
Regarding `O=C(NO)C(c1ccccc1)c1c(-c2ccccc2)[nH]c2ccccc12` (centres undefined), the IC50 amounted to 23 µM with HeLa and 31 µM in the data set on MCF7.
For the molecule `Cn1c(-c2ccc3ccccc3c2)c(C(C(=O)NO)c2ccccc2Br)c2ccccc21` (centres undefined), the IC50 was 24 µM with HeLa and 11.2 µM in the data set on MCF7.
The corresponding values for `O=C(NO)C(c1ccccc1Br)c1c(-c2ccc3ccccc3c2)[nH]c2ccccc12` (centres undefined) are 13 µM and 2.7 µM.
For `CCCCn1c(-c2ccc3ccccc3c2)c(C(C(=O)NO)c2ccccc2)c2ccccc21` (centres undefined), in that order: 5.6 µM and 7.8 µM.
The corresponding values for `NC(=O)C(c1ccccc1)c1c(-c2ccc3ccccc3c2)[nH]c2ccccc12` (centres undefined) are 9.3 µM and 11.6 µM.
Turning to `N#CC(c1ccccc1)c1c(-c2ccc3ccccc3c2)[nH]c2ccccc12` (centres undefined), the IC50 with HeLa is 17.4 µM; in the data set on MCF7 it was 20.6 µM.
The corresponding values for `CCC(C)n1c(-c2ccc3ccccc3c2)c(C(C(=O)NO)c2ccccc2)c2ccccc21` (centres undefined) are 9.8 µM and 9.3 µM.
Regarding `Cc1ccc(C(C(=O)NO)c2c(-c3ccc4ccccc4c3)[nH]c3ccccc23)cc1` (centres undefined), the values for the IC50 in the data set with HeLa and with MCF7 were 6.3 µM and 4.9 µM, respectively.
Turning to `CN(C)c1ccc(C(C(=O)NO)c2c(-c3ccc4ccccc4c3)[nH]c3ccccc23)cc1` (centres undefined), the values for the IC50 with HeLa and in the data set with MCF7 were 0.6 µM and 1.1 µM, respectively. Moreover, the GI50 in data set [2] came to 5.6 µM. For the same molecule, the Activity result (with NHDF; in data set [4]) was “Non-toxic” in each case.
For `COc1cc([C@@H]2c3cc4c(cc3[C@H](O)[C@H]3COC(=O)[C@H]23)OCO4)cc(OC)c1OC`, the result in the data set with U-87MG ATCC [3] and with A549 was inactive.
Regarding `O=C(NO)C(c1ccc(F)cc1)c1c(-c2ccc3ccccc3c2)[nH]c2ccccc12` (centres undefined), the IC50 in the data set with HeLa was 18.2 µM; with MCF7 it was 6.3 µM.
For `O=C(NO)C(c1cccc(F)c1)c1c(-c2ccc3ccccc3c2)[nH]c2ccccc12` (centres undefined), in that order: 32.9 µM and 20.4 µM.
As for `O=C(NO)C(c1ccccc1)c1c(-c2ccc3ccccc3c2)[nH]c2ccccc12` (centres undefined), the values for the IC50 in the data set with HeLa and in the data set on MCF7 were 3.6 µM and 3.4 µM, respectively. Also, the Activity in data set [5] was 30%; with NHDF, “Non-toxic”; in data set [4] it was “Non-toxic”. Also, in the data set with U-87MG ATCC [6], the outcome was Active. The GI50 in [2] is 0.8 µM.
For the molecule `Cc1ccc(C(C(=O)NO)c2c(-c3ccc4ccccc4c3)[nH]c3ccccc23)cc1C` (centres undefined), the IC50 was 2.7 µM in the data set with HeLa and 2.5 µM with MCF7.
For `O=C(NO)C(c1ccc([N+](=O)[O-])cc1)c1c(-c2ccccc2)[nH]c2ccccc12` (centres undefined), in that order: greater than 50 µM and greater than 50 µM.
For `COc1ccc(-c2[nH]c3ccccc3c2C(C(=O)NO)c2ccccc2)cc1` (centres undefined), in that order: greater than 50 µM and greater than 50 µM.
The corresponding values for `O=C(NO)C(c1ccccc1Cl)c1c(-c2ccc3ccccc3c2)[nH]c2ccccc12` (centres undefined) are 31 µM and 4.9 µM.
Take `CCN(CC)c1ccc(C(C(=O)NO)c2c(-c3ccc4ccccc4c3)[nH]c3ccccc23)cc1` (centres undefined): the IC50 in the data set with HeLa is 4.1 µM; in the data set with MCF7, 7.9 µM.
The corresponding values for `CCOc1ccc(C(C(=O)NO)c2c(-c3ccc4ccccc4c3)[nH]c3ccccc23)cc1` (centres undefined) are 17.3 µM and 8.5 µM.
Turning to `O=C(NO)C(c1ccc(OC(F)(F)F)cc1)c1c(-c2ccc3ccccc3c2)[nH]c2ccccc12` (centres undefined), the half-inhibitory concentration (IC50) in the data set with HeLa is 27.4 µM; with MCF7, 10.2 µM.
The corresponding values for `Cn1c(-c2ccc3ccccc3c2)c(C(C(=O)NO)c2ccccc2)c2ccccc21` (centres undefined) are 19.7 µM and 10 µM.
The corresponding values for `CCCCn1c(-c2ccc3ccccc3c2)c(C(C(=O)NO)c2ccc(C(C)C)cc2)c2ccccc21` (centres undefined) are 6.6 µM and 7.7 µM.
Regarding `COc1ccc2[nH]c(-c3ccc4ccccc4c3)c(C(C(=O)NO)c3ccccc3)c2c1` (centres undefined), the IC50 with HeLa and in the data set with MCF7 was greater than 50 µM throughout.
On to `Cn1c(-c2ccc3ccccc3c2)c(C(C(=O)NO)c2cccc(F)c2)c2ccccc21` (centres undefined), for which the IC50 in the data set on HeLa came to 36.8 µM; in the data set on MCF7, 25.7 µM.
The corresponding values for `O=C(NO)C(c1ccccc1)c1c(-c2cccc3ccccc23)[nH]c2ccccc12` (centres undefined) are 25.7 µM and 32 µM.
With `O=C(NO)C(c1ccccc1)c1c(-c2ccc3ccccc3c2)n(Cc2ccccc2)c2ccccc12` (centres undefined), the IC50 in the data set on HeLa stood at 5.4 µM; in the data set with MCF7 it was 5.5 µM.
In the case of `Cn1nnc2c(C(N)=O)ncn2c1=O` [TEMOZOLOMIDE], in data set [2], the GI50 was greater than 1000 µM.
Turning to `Cc1ccc2[nH]c(-c3ccc4ccccc4c3)c(C(C(=O)NO)c3ccccc3)c2c1` (centres undefined), the IC50 in the data set with HeLa and in the data set with MCF7 was greater than 50 µM in each case.
On to `O=C(NO)C(c1ccc(Cl)c(Cl)c1)c1c(-c2ccc3ccccc3c2)[nH]c2ccccc12` (centres undefined), for which the IC50 in the data set with HeLa is 31.7 µM; in the data set with MCF7, 12.2 µM.
